Screening data: PubChem BioAssay, several laboratories
Rad51 HR inh: blocks human Rad51 in homologous recombination; Q06609; hRad51 DNA strand exchange, fluorescence dequenching; inhibition, % at 10 µM; 0.085% of 200,000 active; AID 1385;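 active = inhibition above 40% at the single screening dose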;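 also: 0% = DMSO control wells and 100% = blanks with heterologous ssDNA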
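Material: Human Rad51 nucleoprotein filaments preassembled on unlabelled ssDNA | Also added: Labelled 47-mer dsDNA for strand exchange | Dosing: Single dose, 10 µM final compound | Schedule: 30-min compound preincubation and 15-min exchange, both room temperature | Technique: Fluorescence dequenching at 485/520 nm | Measure: Percent inhibition relative to plate controls and blanks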
CHT block: inhibits the human high affinity choline transporter. Q9GZV3. CHT-expressing cells, membrane potential dye, choline response; hits give low values. B-score at 10 µM. 0.86% of 310,000 active. AID 488975;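 active = B-score over 3 SD under the library average, and starting fluorescence ratio not unusually high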;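 also: choline stimulus applied at its EC90 after an EC20 pre-addition; B-score computed on integrated fluorescence ratio after choline addition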
Cl transport mod: modulates chloride dependent transport by human KCC2; B-score of Tl+ flux slope (higher = more flux/activation; lower = inhibition) at 10 µM; KCC2 cells, thallium flux FluoZin-2 fluorescence; 2.2% of 190,000 active;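 active = thallium flux slope and its plate-corrected score both differing from the plate sample mean at a set confidence after two filtering rounds, in either direction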;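 also: slope of fluorescence scaled to starting intensity during 10 to 20 s after thallium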
Target sequence (Q9H2X9 whole entry, looked up): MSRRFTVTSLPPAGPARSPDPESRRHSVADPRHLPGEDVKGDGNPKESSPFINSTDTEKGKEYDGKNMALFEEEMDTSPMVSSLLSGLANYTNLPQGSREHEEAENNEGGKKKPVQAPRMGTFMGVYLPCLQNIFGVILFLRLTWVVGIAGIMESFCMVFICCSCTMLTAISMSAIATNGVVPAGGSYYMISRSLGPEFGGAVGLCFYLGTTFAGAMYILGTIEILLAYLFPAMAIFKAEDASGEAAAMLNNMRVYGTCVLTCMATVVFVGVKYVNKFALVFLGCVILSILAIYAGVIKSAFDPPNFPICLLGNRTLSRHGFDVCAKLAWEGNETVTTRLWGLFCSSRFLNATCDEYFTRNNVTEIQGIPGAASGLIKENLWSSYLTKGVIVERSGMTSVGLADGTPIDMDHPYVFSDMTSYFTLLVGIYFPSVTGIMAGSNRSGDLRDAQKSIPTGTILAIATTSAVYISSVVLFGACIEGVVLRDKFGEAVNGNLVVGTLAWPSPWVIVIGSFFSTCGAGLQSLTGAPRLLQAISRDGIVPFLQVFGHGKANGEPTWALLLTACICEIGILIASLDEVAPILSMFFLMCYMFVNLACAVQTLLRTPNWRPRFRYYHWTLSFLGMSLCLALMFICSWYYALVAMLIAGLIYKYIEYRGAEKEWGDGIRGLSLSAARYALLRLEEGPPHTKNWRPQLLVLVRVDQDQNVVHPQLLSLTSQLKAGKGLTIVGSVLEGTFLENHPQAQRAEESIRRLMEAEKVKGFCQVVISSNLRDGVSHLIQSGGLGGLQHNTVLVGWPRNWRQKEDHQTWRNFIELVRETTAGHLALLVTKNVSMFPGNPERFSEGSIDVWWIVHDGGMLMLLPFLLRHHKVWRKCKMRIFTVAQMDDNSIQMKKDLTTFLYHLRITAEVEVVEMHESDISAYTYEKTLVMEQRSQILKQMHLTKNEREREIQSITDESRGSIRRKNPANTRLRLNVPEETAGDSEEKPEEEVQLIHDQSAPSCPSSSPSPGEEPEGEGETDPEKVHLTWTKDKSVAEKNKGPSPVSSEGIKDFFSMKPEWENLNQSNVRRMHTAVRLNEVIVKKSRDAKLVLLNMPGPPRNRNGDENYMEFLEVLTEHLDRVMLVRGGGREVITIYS
CHT allo act: allosteric activators of human choline transporter CHT; 0.49% of 310,000 active; CHT-expressing cells, membrane potential dye, choline EC20; hits give high values; LV-AA mutant CHT in HEK293 cells; AID 488977; Q9GZV3; B-score at 10 µM;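 active = initial fluorescence not abnormally high and integrated response B-score, plate-corrected, over 3 SD above library mean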
KCC2 sec1: KCC2 (human) modulation, secondary assay. shares compounds with Cl transport mod. HEK293-KCC2, thallium flux, FluoZin2 fluorescence; hits give high values. normalised thallium flux (F/F0 slope) at 10 µM. 15% of 3,700 active;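 active = thallium flux slope above the same plate's solvent-only control mean plus 3 SD; inconclusive = the two replicate wells disagree; inactive = no significant difference from solvent-only control wells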
KCC2 bumet counter: thallium flux persisting under bumetanide in KCC2 cells, counter-screen secondary assay; shares compounds with Cl transport mod; HEK293-KCC2 + bumetanide/ouabain, thallium flux FluoZin2; hits give high values; normalized thallium flux at 10 µM; 49% of 3,700 active;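 active = thallium entry rate above the same plate's blocked-transporter control wells by more than 3 SD; inconclusive = the two repeat wells disagree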;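 also: raw slope of fluorescence over initial fluorescence between 10 and 20 s after thallium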
KCC2 secondary2: KCC2 (human) modulation, second secondary assay; shares compounds with Cl transport mod; HEK293-KCC2, thallium flux FluoZin2 fluorescence; actives lie on both sides; F/F0 rise rate, 10–20 s post-thallium; normalized thallium flux at 10 µM; 23% of 3,700 active; AID 1715;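 active = thallium flux slope more than 3 SD above or below the plate's solvent-only control mean, mostly below; inconclusive = the two repeat wells disagreed; inactive = no significant shift from solvent-only controls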;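 also: raw slope with 0.1% DMSO as baseline and bumetanide as block control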
HEK counter1: counter-screen for KCC2 modulators: effect in parental HEK293 cells; shares compounds with Cl transport mod; thallium flux FluoZin2, ouabain; baseline-ratio fluorescence slope, 10–20 s after thallium; 46% of 3,700 active; AID 1716; thallium flux rate (normalised fluorescence) at 10 µM;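 active = thallium flux rate significantly above the same plate's solvent-only control wells, beyond their mean plus 3 SD; inconclusive = the two replicate wells gave conflicting results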
KCC2 ouabain: modulates human KCC2 on retest with ouabain | shares compounds with Cl transport mod | HEK293-KCC2, thallium flux FluoZin2 fluorescence; bidirectional: low = inhibitor, high = activator | raw Tl+ flux slope (below DMSO = inhibition, above = activation) at 10 µM | 48% of 3,700 active;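 active = thallium flux slope beyond 3 SD from same-plate DMSO control mean in most replicates, usually higher, sometimes lower; inconclusive = repeat tests gave conflicting results; inactive = no significant difference from controls in most replicates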;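 also: slope of initial-normalized fluorescence between seconds 10 and 20 after thallium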
HEK293 Tl flux2: acts in parental HEK cells, second KCC2 counter-screen; shares compounds with Cl transport mod; HEK293 parental, thallium flux FluoZin-2 fluorescence slope; thallium flux slope at 10 µM; 33% of 3,700 active;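 active = thallium flux slope above the same plate's solvent-control mean plus 3 SD in both duplicate wells; inconclusive = duplicate wells that disagreed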;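 also: run without ouabain in cells lacking the KCC2 cotransporter; slope of fluorescence scaled to its starting value between 10 and 20 s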
Starred values were filed as active, the others as inactive; i = inactive; ? = inconclusive; nt = no result shown. Only some compounds are listed: those with a hit (about 2.6% of all), similar ones and a draw of the others.

SMILES	Rad51 HR inh	CHT block	Cl transport mod	CHT allo act	KCC2 sec1	KCC2 bumet counter	KCC2 secondary2	HEK counter1	KCC2 ouabain	HEK293 Tl flux2
O=C(CSc1ccc2nnc(-c3cccc(F)c3)n2n1)NCC1CCCO1 (stereo not drawn)	4	i	-1.3	i	nt	nt	nt	nt	nt	nt
CCN(CC)c1ccc(S(=O)(=O)N2CCOCC2)cc1NC(=O)CNCc1ccccc1	-12	i	-5.6*	i	0.0068	0.005	0.029	0.0062	?	0.0093
CCc1ccc(-c2cc(C)no2)cc1S(=O)(=O)N1CCN(c2ccc(F)cc2)CC1	nt	i	nt	i	nt	nt	nt	nt	nt	nt
CS(=O)(=O)C1=NSC2=NC(=O)/C(=C\c3cccn3-c3ccccc3Cl)C(=N)N21	-7	i	-5.1*	i	0.0068	0.0048	0.023*	0.0053*	0.014*	?
CC(NC(=O)Cn1nc(-c2ccccc2)ccc1=O)c1ccccc1 (stereo not drawn)	nt	i	-2.8	i	nt	nt	nt	nt	nt	nt
CC(=O)Oc1ccc(C(c2ccc(OC(C)=O)cc2)c2ccccn2)cc1	-1	i	31*	i	?	0.047*	0.056*	0.028*	0.047*	0.027*
COC(=O)c1cc(Br)c(=O)n(-c2cc(C)on2)c1	2	i	-0.67	i	nt	nt	nt	nt	nt	nt
CCCC1=NN2C(=N)/C(=C\c3cc(C)n(-c4cc(C)cc(C)c4)c3C)C(=O)N=C2S1	-9	i	12*	i	0.01	0.015*	0.034	?	0.025*	0.013
COc1c(C)cccc1C(=O)NCCCNC(=O)c1ccc(C)nc1	nt	i	nt	i	nt	nt	nt	nt	nt	nt
O=c1[nH]nc(Sc2ncnc3sccc23)n1CCc1ccccc1	nt	i	-3.2*	i	0.0096	0.0072	0.031	0.0039	0.019	0.012
O=C(Nc1nnc(-c2ccc(Cl)s2)o1)C1CCCCC1	-5	i	5.2*	i	0.013*	0.028*	0.034	0.019*	0.032*	0.012*
O=C(NCCN=C1NS(=O)(=O)c2ccccc21)c1ccncc1	8	i	7*	i	0.011	0.0058	0.032	?	0.022	0.01
O=[N+]([O-])c1cccc2c(N3CCCC3)ccnc12	15	i	-0.91	i	nt	nt	nt	nt	nt	nt
CCOC(=O)Cc1csc(NC(=O)/C=C\c2ccccc2Cl)n1	-2	i	0.00092	i	nt	nt	nt	nt	nt	nt
COC(=O)N/N=C/c1c(C)cc(C)cc1C	-4	i	-5.3*	i	0.01	0.0058	0.033	0.0075	0.024	0.011
CCOc1[nH]n(-c2ccccc2)c(=O)c1C=Nc1ccc(F)cc1F	-7	i	4.1*	i	0.0056	0.01*	0.032	0.01*	?	?
COc1ccc(-c2coc3cc(O)cc(O)c3c2=O)cc1	4	i	-5.2	i	?	0.0062	0.028	0.0069	0.016*	?
Cc1ccc(C(=O)NC(=S)N(C)C2CCCCC2)cc1Br	nt	i	nt	i	nt	nt	nt	nt	nt	nt
O=C(COC(=O)C1CC(O)CN1S(=O)(=O)c1ccc(Cl)cc1)c1ccccc1 (stereo not drawn)	1	i	-2.9	i	nt	nt	nt	nt	nt	nt
CCN1C/C(=C/c2ccc(N3CCOCC3)cc2)C(=O)/C(=C/c2ccc(N3CCOCC3)cc2)C1	-218	i	-5.4*	i	0.0036*	0.0016*	0.03*	?	0.0089*	0.011
O=C(O)CC/C(=C\c1ccc2c(c1)OCO2)c1nc2ccccc2s1	nt	i	nt	i	nt	nt	nt	nt	nt	nt
O=c1c2c(-c3cccs3)csc2[nH]c(=S)n1-c1ccccc1	-10	i	2.4	i	nt	nt	nt	nt	nt	nt
O=C(NCc1ccco1)c1ccc(N2CCCC2=O)cc1	-4	i	nt	i	nt	nt	nt	nt	nt	nt
CC(=O)OC1COC(N2CCc3cc([N+](=O)[O-])ccc32)C(OC(C)=O)C1OC(C)=O (stereo not drawn)	-1	i	0.29	i	nt	nt	nt	nt	nt	nt
CCNc1nc(NCC)nc(Oc2ccc(N)cc2)n1	1	i	nt	i	0.0067	0.0046	0.031	0.0074	0.018	0.0096
SMILES	Rad51 HR inh	CHT block	Cl transport mod	CHT allo act	KCC2 sec1	KCC2 bumet counter	KCC2 secondary2	HEK counter1	KCC2 ouabain	HEK293 Tl flux2
COCCN1C(=O)N[C@@H](CCc2ccccc2)C(C(C)=O)=C1C	-1	i	6*	i	0.0066	0.0047	0.025*	0.0074	0.018	0.01
CC(C)(C)C(=O)Nc1cc(C(F)(F)F)ccc1N1CCOCC1	-2	i	-1.1	i	nt	nt	nt	nt	nt	nt
COCCNC(=O)C(c1ccc(F)cc1)N(C(=O)CCC(=O)Nc1ccccn1)C1CCCCC1 (stereo not drawn)	nt	i	nt	i	nt	nt	nt	nt	nt	nt
CN(CCOC(=O)/C=C/c1ccco1)Cc1ccccc1	-1	i	2	i	nt	nt	nt	nt	nt	nt
CCc1cc(C(=O)Cc2nc3ccccc3[nH]2)c(O)cc1O	-3	i	0.0088	i	nt	nt	nt	nt	nt	nt
CC1Cc2ccccc2N1C(=O)CSc1nnc2n1C(C)(C)Cc1ccccc1-2 (stereo not drawn)	1	i	-5.6*	i	0.0058	?	0.024*	0.0073	?	0.011
CC1(C(=O)OCC(=O)c2c[nH]c3ccccc23)CC1(Cl)Cl (stereo not drawn)	nt	i	-2.5*	i	0.0053	0.0053	0.028	0.0078	0.016*	0.011
Cc1cccc(N2C(=O)C(Cc3ccccc3)NC2=S)c1 (stereo not drawn)	-3	i	1.3	i	nt	nt	nt	nt	nt	nt
COc1ccc2[nH]c(=O)c(CN(Cc3ccccc3OC)Cc3nnnn3CC3CCCO3)cc2c1 (stereo not drawn)	-5	i	8.6*	i	0.0098	0.0051	0.031	0.0073	0.029	0.01
CCn1cc(/C=C(\NC(=O)c2ccccc2Cl)C(=O)N2CCOCC2)c2ccccc21	nt	i	nt	i	nt	nt	nt	nt	nt	nt
COc1ccc(NC2=NC(=S)N(c3cccc(C)c3)C23CCCCC3)cc1	nt	i	7.3*	i	0.011	0.016*	0.034	0.011*	?	0.011
O=C(NC(=S)NNC(=O)c1ccccc1O)c1ccccc1	nt	i	nt	i	nt	nt	nt	nt	nt	nt
Cc1ccc(OCC(=O)NC(=S)Nc2ccc3c4c(cccc24)CC3)cc1	nt	i	13*	i	0.01	0.014*	0.035	0.012*	?	0.011
CC1CCCCN1S(=O)(=O)c1ccc(C(=O)Nc2sccc2C(N)=O)cc1 (stereo not drawn)	13	i	-3.9*	i	0.0057	0.0051	0.029	0.0079	0.018	0.012
